Test results: ChEMBL document CHEMBL1139160 (Bioorg Med Chem Lett, 2007)

system: Rattus norvegicus; assay: Inhibition of DPP4 in Wistar rat plasma at 10 umol/kg, po after 9 hrs; type: functional; conditions: read-out: Inhibition
Procedure, shortened: (§1)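 Male/female not stated; Wistar rats given single oral dose of 10 µmol/kg in 0.5% hydroxypropylmethyl-cellulose. Jugular vein blood (0.1 mL) taken pre-dose and 0.5, 1, 2, 3, 5, 7, 9 h; plasma diluted 10-fold in PBS with 0.003% Brij-35, DPP-IV activity read by Gly-Pro-MCA fluorescence (ex 360/em 465 nm); % change of baseline, means ± SEM, n = 3.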

Structure (SMILES)	inhibition in vivo at 10 µmol/kg
N#Cc1ccc(N2CCN([C@@H]3CN[C@H](C(=O)N4CCSC4)C3)CC2)cc1C#N	> 60%
O=C([C@@H]1C[C@H](N2CCN(c3ccc([N+](=O)[O-])cn3)CC2)CN1)N1CCSC1	> 60%

system: Rattus norvegicus; assay: Inhibition of DPP4 in Wistar rat plasma at 10 umol/kg, po within 30 mins; type: functional; conditions: 0.5 h; procedure, shortened: as §1

Structure (SMILES)	inhibition in vivo at 10 µmol/kg
N#Cc1ccc(N2CCN([C@@H]3CN[C@H](C(=O)N4CCSC4)C3)CC2)cc1C#N	95%
O=C([C@@H]1C[C@H](N2CCN(c3ccc([N+](=O)[O-])cn3)CC2)CN1)N1CCSC1	95%

system: Rattus norvegicus; assay: Inhibition of DPP4 in Wistar rat plasma at 10 umol/kg, po; type: functional; conditions: not given; procedure, shortened: as §1

Structure (SMILES)	inhibition in vivo at 10 µmol/kg
N#Cc1ccc(N[C@@H]2CN[C@H](C(=O)N3CCSC3)C2)nc1	70%

biological target: Dipeptidyl peptidase 4 (Rattus norvegicus, UniProt P14740); assay: Inhibition of DPP4 in rat plasma by fluorescence assay; type: cell-free; conditions: not given
Sequence (P14740 whole entry): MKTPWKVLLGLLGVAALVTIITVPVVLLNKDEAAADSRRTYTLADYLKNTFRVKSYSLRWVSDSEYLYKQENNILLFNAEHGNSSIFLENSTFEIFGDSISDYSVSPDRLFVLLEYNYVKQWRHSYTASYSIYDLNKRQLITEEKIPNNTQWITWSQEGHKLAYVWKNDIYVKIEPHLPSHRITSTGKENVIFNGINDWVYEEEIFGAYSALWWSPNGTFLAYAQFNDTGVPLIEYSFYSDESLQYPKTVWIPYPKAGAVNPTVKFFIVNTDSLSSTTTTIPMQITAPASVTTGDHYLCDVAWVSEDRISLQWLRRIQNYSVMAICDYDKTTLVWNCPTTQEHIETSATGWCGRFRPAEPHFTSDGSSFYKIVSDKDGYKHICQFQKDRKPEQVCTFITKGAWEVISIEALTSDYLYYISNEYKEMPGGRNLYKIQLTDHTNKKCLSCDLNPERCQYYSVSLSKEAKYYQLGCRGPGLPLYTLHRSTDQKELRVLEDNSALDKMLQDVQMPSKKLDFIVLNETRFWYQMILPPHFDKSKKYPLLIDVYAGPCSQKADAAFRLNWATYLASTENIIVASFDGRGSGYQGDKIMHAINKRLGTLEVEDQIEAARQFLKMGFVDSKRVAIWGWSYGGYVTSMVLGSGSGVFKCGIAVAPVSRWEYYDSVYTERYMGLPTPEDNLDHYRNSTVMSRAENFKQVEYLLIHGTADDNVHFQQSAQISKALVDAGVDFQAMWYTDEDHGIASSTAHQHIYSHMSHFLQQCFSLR

Structure (SMILES)	IC50
O=C([C@@H]1C[C@H](N2CCN(c3ccc(F)cc3)CC2)CN1)N1CCSC1	17.5 nM
O=C([C@@H]1C[C@H](N2CCN(c3cccc(Cl)c3)CC2)CN1)N1CCSC1	7.2 nM
O=C([C@@H]1C[C@H](N2CCN(c3ccc(C(F)(F)F)cc3)CC2)CN1)N1CCSC1	7.2 nM
COc1ccc(N2CCN([C@@H]3CN[C@H](C(=O)N4CCSC4)C3)CC2)cc1	16.9 nM
N#Cc1ccc(N2CCN([C@@H]3CN[C@H](C(=O)N4CCSC4)C3)CC2)cc1	4.7 nM
N#Cc1ccc(N2CCN([C@@H]3CN[C@H](C(=O)N4CCSC4)C3)CC2)nc1	1.9 nM
O=C([C@@H]1C[C@H](N2CCCCC2)CN1)N1CCSC1	74.4 nM
N#Cc1ccnc(N2CCN([C@@H]3CN[C@H](C(=O)N4CCSC4)C3)CC2)c1	1.4 nM
O=C([C@@H]1C[C@H](N2CCN(c3ccc(Cl)cc3)CC2)CN1)N1CCSC1	10.3 nM
O=C([C@@H]1C[C@H](N2CCN(c3ccccc3)CC2)CN1)N1CCSC1	17.6 nM
O=C([C@@H]1C[C@H](N2CCN(c3ccc(Br)cc3)CC2)CN1)N1CCSC1	9 nM
